One compound from ChEMBL document CHEMBL4354843, “Structure-Based Design of a Potent and Selective Covalent Inhibitor for SRC Kinase That Targets a P-Loop Cysteine” (J Med Chem, 2020) can be followed below.

The source made the active and inactive calls. The rule behind the calls is not given here.

The target of test [1] is Ribosomal protein S6 kinase alpha-1 (Homo sapiens) (UniProt Q15418). Description: Binding affinity to wild-type human partial length N-terminal RSK1 Kinase domain 1 (M1 to E388 residues) expressed in bacterial expression system assessed as residual binding level at 1 uM by Kinomescan method relative to control.
Test [2] addresses Serine/threonine-protein kinase RIO2 (Homo sapiens) (UniProt Q9BVS4). Put plainly: Binding affinity to wild-type human partial length RIOK2 (M1 to D313 residues) expressed in mammalian expression system assessed as residual binding level at 1 uM by Kinomescan method relative to control.
The target of test [3] is Serine/threonine-protein kinase DCLK1 (Homo sapiens) (UniProt O15075). Put plainly: Binding affinity to wild-type human partial length DCAMKL1 (L270 to A662 residues) expressed in mammalian expression system assessed as residual binding level at 1 uM by Kinomescan method relative to control.
Test [4] concerns the target STE20/SPS1-related proline-alanine-rich protein kinase (Homo sapiens) (UniProt Q9UEW8). Description: Binding affinity to wild-type human partial length STK39 (P43 to I357 residues) expressed in mammalian expression system assessed as residual binding level at 1 uM by Kinomescan method relative to control.
Test [5] addresses Cyclin-dependent kinase 2 homolog (Plasmodium falciparum (isolate 3D7)) (UniProt P61075). Description: Binding affinity to wild-type Plasmodium falciparum full length PK5 (M1 to N288 residues) expressed in mammalian expression system assessed as residual binding level at 1 uM by Kinomescan method relative to control. Put shortly:
(§1)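 Active-site-directed KinomeScan competition binding panel covering 468 kinases, compound tested at 1 μM. Each readout is the kinase signal remaining with compound, expressed as a percentage of the DMSO control. […]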

In test [6] the target is Phosphatidylinositol 5-phosphate 4-kinase type-2 beta (Homo sapiens) (UniProt P78356). Put plainly: Binding affinity to wild-type human full length PIP5K2B (M1 to T416 residues) expressed in bacterial expression system assessed as residual binding level at 1 uM by Kinomescan method relative to control. Put shortly: (§2)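 KinomeScan, an active site-directed competition binding panel of 468 kinases. The test compound was at 1 μM. The readout is remaining kinase binding as a percentage of the DMSO control. Scores above 35% were treated as weak binding and not listed.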

The test system of test [7] is Receptor-type tyrosine-protein kinase FLT3 (Homo sapiens), P36888 [R834Q]. Put plainly: Binding affinity to human partial length FLT3 R834Q mutant (V592 to Y969 residues) expressed in mammalian expression system assessed as residual binding level at 1 uM by Kinomescan method relative to control. Put shortly:
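KinomeScan active site-directed competition binding panel (468 kinases), compound tested at 1 μM. Result expressed as remaining kinase signal versus DMSO control (percent of control).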

For test [8], the target named is Cyclin-dependent kinase 13 (Homo sapiens) (UniProt Q14004). Put plainly: Binding affinity to wild-type human partial length CDC2L5 (H675 to S1054 residues) expressed in mammalian expression system assessed as residual binding level at 1 uM by Kinomescan method relative to control.
Cyclin-dependent kinase 13 (Homo sapiens), sequence (Q14004 whole entry, looked up, the tested form may be a part): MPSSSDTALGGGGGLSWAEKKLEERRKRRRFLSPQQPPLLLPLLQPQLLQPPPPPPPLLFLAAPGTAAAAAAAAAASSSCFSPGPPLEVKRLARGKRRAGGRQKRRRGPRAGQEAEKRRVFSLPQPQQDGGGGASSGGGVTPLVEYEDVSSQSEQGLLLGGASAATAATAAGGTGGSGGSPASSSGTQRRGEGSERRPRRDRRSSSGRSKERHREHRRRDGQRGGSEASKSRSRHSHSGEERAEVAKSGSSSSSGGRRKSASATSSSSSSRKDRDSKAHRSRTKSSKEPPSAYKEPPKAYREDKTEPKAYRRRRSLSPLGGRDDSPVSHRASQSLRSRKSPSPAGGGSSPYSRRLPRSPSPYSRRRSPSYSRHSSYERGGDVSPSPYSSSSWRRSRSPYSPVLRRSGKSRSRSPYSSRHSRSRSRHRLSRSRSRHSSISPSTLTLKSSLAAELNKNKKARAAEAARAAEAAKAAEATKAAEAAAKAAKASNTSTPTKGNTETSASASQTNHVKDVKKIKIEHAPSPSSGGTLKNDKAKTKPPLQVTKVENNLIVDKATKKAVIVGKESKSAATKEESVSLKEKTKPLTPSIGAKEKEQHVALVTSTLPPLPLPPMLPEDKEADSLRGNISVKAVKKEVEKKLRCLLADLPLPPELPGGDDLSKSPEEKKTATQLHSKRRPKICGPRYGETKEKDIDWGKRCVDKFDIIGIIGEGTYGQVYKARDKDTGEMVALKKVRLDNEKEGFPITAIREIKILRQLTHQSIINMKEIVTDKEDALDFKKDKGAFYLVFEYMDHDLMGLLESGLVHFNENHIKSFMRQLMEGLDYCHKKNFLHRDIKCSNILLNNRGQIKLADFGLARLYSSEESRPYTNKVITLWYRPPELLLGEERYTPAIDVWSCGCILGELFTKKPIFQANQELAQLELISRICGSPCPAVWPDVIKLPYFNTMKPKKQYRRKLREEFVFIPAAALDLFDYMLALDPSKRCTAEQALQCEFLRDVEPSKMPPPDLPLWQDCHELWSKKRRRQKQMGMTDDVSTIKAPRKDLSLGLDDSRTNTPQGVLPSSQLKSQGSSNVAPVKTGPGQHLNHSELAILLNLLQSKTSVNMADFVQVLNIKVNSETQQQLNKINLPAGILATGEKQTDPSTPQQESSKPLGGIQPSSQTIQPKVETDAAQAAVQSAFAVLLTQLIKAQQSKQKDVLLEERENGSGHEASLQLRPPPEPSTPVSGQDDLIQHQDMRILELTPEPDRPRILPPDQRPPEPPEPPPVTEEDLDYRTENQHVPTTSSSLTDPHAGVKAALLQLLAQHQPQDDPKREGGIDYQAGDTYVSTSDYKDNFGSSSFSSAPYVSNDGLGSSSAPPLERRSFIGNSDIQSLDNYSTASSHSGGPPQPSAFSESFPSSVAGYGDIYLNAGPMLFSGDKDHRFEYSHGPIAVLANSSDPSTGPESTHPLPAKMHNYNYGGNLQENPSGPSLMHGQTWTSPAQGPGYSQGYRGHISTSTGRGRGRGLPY
In test [9] the target is SRSF protein kinase 3 (Homo sapiens) (UniProt Q9UPE1). Description: Binding affinity to wild-type human partial length SRPK3 (P41 to P567 residues) expressed in bacterial expression system assessed as residual binding level at 1 uM by Kinomescan method relative to control.
SRSF protein kinase 3 (Homo sapiens), sequence (Q9UPE1 whole entry, the tested form may be a part): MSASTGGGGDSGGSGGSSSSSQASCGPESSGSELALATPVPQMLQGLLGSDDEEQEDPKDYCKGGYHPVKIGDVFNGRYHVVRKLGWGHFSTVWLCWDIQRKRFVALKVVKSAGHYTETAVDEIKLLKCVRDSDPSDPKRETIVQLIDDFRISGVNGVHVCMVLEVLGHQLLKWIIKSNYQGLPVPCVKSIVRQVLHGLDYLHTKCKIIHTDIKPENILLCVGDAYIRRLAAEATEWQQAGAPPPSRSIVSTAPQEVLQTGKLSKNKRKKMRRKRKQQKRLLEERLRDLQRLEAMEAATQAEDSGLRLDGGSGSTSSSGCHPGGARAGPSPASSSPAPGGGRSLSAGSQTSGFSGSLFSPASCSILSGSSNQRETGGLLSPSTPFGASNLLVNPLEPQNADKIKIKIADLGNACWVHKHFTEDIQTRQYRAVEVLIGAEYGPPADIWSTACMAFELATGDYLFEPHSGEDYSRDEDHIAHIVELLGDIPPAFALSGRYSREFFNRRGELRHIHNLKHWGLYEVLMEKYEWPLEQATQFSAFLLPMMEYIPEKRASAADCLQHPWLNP
Test [10] deals with Dual specificity protein kinase CLK1 (Homo sapiens) (UniProt P49759). Description: Binding affinity to wild-type human full length CLK1 (M1 to I484 residues) expressed in bacterial expression system assessed as residual binding level at 1 uM by Kinomescan method relative to control. Put shortly:
as §1

The target in test [11] is Calcium/calmodulin-dependent protein kinase type 1B (Homo sapiens) (UniProt Q6P2M8). Put plainly: Binding affinity to wild-type human partial length CAMK1B (W9 to A311 residues) expressed in mammalian expression system assessed as residual binding level at 1 uM by Kinomescan method relative to control. Put shortly:
as §2

The target in test [12] is Serine/threonine-protein kinase 35 (Homo sapiens) (UniProt Q8TDR2). Put plainly: Binding affinity to wild-type human partial length STK35 (G182 to A534 residues) expressed in bacterial expression system assessed as residual binding level at 1 uM by Kinomescan method relative to control.
In test [13] the target is Serine/threonine-protein kinase pim-3 (Homo sapiens) (UniProt Q86V86). Put plainly: Binding affinity to wild-type human partial length PIM3 (G16 to A317 residues) expressed in bacterial expression system assessed as residual binding level at 1 uM by Kinomescan method relative to control.
For test [14], the target named is Protein kinase C epsilon type (Homo sapiens) (UniProt Q02156). Put plainly: Binding affinity to wild-type human partial length PRKCE (A378 to P737 residues) expressed in mammalian expression system assessed as residual binding level at 1 uM by Kinomescan method relative to control.
Protein kinase C epsilon type (Homo sapiens), sequence (Q02156 whole entry, the tested form may be a part): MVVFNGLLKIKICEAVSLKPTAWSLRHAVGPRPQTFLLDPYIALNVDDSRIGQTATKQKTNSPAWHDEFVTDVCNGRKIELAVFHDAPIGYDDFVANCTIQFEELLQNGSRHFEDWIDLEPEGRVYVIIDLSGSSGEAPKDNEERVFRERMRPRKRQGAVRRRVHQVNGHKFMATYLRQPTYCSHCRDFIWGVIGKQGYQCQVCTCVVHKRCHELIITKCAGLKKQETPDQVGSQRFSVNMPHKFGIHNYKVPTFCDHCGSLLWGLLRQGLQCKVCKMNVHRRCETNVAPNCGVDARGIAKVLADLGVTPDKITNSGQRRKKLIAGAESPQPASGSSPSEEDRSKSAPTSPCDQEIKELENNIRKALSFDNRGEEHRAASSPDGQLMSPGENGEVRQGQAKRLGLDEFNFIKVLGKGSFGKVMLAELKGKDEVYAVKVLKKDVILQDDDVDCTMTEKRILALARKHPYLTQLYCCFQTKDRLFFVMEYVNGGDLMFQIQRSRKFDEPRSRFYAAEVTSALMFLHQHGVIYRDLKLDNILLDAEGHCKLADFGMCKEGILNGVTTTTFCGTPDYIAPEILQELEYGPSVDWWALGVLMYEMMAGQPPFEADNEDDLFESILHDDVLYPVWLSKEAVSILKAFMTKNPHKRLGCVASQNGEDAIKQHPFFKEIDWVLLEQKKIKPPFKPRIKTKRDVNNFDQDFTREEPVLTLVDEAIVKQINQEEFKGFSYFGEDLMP
Test [15] concerns the target Ephrin type-B receptor 3 (Homo sapiens) (UniProt P54753). Description: Binding affinity to wild-type human partial length EPHB3 (Q599 to T928 residues) expressed in bacterial expression system assessed as residual binding level at 1 uM by Kinomescan method relative to control. Put shortly: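 Active-site-directed competition binding panel of 468 kinases (KinomeScan), compound at 1 μM. The read-out is kinase remaining bound, given as a percentage of the DMSO control. […]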

Test [16] deals with Cyclin-dependent kinase 2 (Homo sapiens) (UniProt P24941). Put plainly: Binding affinity to wild-type human full length CDK2 (M1 to L298 residues) expressed in bacterial expression system assessed as residual binding level at 1 uM by Kinomescan method relative to control. Put shortly:
as §1

Another test has as its system Mus musculus. Description: In vivo inhibition of SRC in C57B6 mouse assessed as reduction in phosphorylation of SRC Y416 at 5 mg/kg, ip measured after 2 to 4 hrs by Western blot analysis. It is filed as functional, organism-based. Put shortly: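 Adult C57B6 mice, n = 2 per condition, dosed intraperitoneally 5 mg/kg three times every 12 h; vehicle 5% DMSO/95% D5W. Spleens taken 2 or 4 h after the final dose and lysed in M-PER with protease/phosphatase inhibitors. Lysates blotted for phospho-SRC Y416, total SRC and β-actin.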
Background: In western blotting, separated proteins are transferred to a membrane and probed.

For test [17], the target named is Serine/threonine-protein kinase LATS2 (Homo sapiens) (UniProt Q9NRM7). Put plainly: Binding affinity to wild-type human partial length LATS2 (Q641 to V1088 residues) expressed in mammalian expression system assessed as residual binding level at 1 uM by Kinomescan method relative to control.
Serine/threonine-protein kinase LATS2 (Homo sapiens), sequence (Q9NRM7 whole entry, the tested form may be a part): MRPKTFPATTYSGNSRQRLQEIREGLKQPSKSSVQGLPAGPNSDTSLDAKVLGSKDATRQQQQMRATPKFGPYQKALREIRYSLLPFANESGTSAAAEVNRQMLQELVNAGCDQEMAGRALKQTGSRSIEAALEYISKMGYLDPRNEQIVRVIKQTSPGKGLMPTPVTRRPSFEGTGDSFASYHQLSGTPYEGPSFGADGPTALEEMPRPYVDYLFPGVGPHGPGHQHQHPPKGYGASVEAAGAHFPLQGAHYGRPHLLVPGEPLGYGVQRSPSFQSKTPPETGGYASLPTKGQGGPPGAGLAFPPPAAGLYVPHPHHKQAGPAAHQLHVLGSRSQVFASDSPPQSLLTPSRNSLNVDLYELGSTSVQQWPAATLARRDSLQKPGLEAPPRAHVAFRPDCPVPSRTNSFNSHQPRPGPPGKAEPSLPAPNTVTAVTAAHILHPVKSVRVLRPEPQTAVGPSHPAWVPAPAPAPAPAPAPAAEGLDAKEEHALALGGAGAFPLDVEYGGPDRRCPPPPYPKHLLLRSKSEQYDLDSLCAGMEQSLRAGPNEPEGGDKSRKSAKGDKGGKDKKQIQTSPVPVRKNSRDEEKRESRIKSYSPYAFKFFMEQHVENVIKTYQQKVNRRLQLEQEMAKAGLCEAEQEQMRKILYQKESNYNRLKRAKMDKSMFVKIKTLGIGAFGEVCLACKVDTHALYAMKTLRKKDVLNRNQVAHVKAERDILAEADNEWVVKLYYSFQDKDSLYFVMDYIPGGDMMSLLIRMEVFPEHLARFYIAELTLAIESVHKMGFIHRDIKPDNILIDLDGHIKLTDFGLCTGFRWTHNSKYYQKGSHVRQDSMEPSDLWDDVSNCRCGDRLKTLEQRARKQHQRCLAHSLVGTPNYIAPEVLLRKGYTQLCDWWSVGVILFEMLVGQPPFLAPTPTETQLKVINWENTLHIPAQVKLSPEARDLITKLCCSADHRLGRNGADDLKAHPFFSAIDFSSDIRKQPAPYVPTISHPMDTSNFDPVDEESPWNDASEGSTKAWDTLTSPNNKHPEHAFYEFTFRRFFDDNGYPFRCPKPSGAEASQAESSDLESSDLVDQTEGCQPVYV
For test [18], the target named is Calcium/calmodulin-dependent protein kinase type II subunit delta (Homo sapiens) (UniProt Q13557). Description: Binding affinity to wild-type human partial length CAMK2D (M1 to E329 residues) expressed in bacterial expression system assessed as residual binding level at 1 uM by Kinomescan method relative to control.
Calcium/calmodulin-dependent protein kinase type II subunit delta (Homo sapiens), sequence (Q13557 whole entry, the tested form may be a part): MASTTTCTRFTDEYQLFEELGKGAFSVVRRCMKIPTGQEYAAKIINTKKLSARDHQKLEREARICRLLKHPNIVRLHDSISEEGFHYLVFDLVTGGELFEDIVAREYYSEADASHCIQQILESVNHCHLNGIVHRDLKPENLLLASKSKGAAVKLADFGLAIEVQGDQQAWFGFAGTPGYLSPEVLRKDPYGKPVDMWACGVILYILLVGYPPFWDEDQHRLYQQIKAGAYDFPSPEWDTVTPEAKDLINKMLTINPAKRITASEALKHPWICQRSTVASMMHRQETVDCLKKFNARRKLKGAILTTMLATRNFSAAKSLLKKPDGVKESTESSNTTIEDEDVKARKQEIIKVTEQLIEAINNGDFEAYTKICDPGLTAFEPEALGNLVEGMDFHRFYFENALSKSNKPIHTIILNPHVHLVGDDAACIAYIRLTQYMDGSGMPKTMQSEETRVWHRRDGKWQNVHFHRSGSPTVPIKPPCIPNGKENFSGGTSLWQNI
Test [19] concerns the target SRSF protein kinase 2 (Homo sapiens) (UniProt P78362). Put plainly: Binding affinity to wild-type human full length SRPK2 (M1 to S686 residues) expressed in bacterial expression system assessed as residual binding level at 1 uM by Kinomescan method relative to control.

Dual specificity protein kinase CLK1 (Homo sapiens), sequence (P49759 whole entry, looked up, the tested form may be a part): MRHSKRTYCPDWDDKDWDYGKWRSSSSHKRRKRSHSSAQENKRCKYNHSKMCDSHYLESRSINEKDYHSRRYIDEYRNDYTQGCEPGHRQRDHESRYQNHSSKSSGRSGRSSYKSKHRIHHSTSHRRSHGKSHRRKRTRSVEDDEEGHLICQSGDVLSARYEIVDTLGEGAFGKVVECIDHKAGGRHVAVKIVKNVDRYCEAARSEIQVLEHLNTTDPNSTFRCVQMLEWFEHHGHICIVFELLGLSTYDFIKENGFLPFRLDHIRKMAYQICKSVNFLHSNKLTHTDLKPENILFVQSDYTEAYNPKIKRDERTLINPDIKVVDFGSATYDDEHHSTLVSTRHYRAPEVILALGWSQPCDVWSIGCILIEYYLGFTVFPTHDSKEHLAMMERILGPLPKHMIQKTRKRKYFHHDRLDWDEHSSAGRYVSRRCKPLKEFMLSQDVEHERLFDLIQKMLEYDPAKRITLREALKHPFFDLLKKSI

In the case of `C=CC(=O)Nc1ccccc1Nc1nc(Nc2ccc(N3CCN(C)CC3)cc2)ncc1C(=O)Nc1c(C)cccc1Cl`, the Activity worked out at 100% in test [1]; 100% in test [2]; 100% in test [3]; 65% in test [4]; 100% in test [5]; 99% in test [6]. The Activity turned out to be 100% in test [7]; 92% in test [8]; 100% in [9]; 100% in test [10]; 98% in test [11]; 100% in test [12]. Further, the Activity in test [13] worked out at 100%; in test [14], 100%; in [15], 97%; in [16] it was 100%; in test [17], 100%; in test [18], 100%. In addition, the Activity in test [19] was 100%. For the same compound, in the test with Mus musculus, the inhibition result is “Active”.
